T cruzi repl = blocks replication of Trypanosoma cruzi. inhibition, % (concentration not given with the values). 1.4% of 300,000 active. T. cruzi beta-gal in NIH3T3, luminescence, 90 h. AID 1885;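 active means mean inhibition across valid replicates above about 55%, limit read from the data; inconclusive means mean below that limit but half or more replicates reach it; inactive means mean below it, under half of replicates reach it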;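 further: signal also drops with host cell toxicity which is not excluded here; 0% = plate median of DMSO wells and 100% = zero luminescence signal; higher percent means less beta-gal luminescence so fewer parasites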
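compound dosing = single 50 nL compound addition per well in DMSO | material = NIH/3T3 host cells with β-galactosidase reporter T. cruzi | input = 5,000 host fibroblasts per well | timing = ≥90 h infection period, 3 h prior cell attachment | read-out basis = percent inhibition of parasite-derived β-gal signal | detection = GalScreen β-gal luminescence, detergent lysis, 60 min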
PolyA inhibitor = yeast polyadenylation inhibition | S. cerevisiae SKY197-pL101 polyadenylation reporter, beta-gal luminescence; efflux-impaired pdr1/pdr3 knockout yeast; score 100 = 6 SD above DMSO | activity score, % at 12 µM | 0.02% of 300,000 active;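 active means lowest replicate activity score at least 50, where 100 means six control SD above control mean; inconclusive means lowest score under 50 but half or more replicates reach 50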;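 further: yeast exposed to compound for 9 h at 30 °C; higher score means more reporter readthrough which indicates perturbed polyadenylation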
CSC inhib = blocks cancer stem cells; cancer stem cell-like cells viability, luminescence; inhibition, % at 7.5 µM; 1.1% of 300,000 active; in the data active means inhibition above about 75%; inconclusive means no clear call, values can overlap the other calls; tested in HMLE shEcad cells
Calb FLC = C. albicans growth modulation with fluconazole; 0.57% of 300,000 active; growth inhibition, % (test concentration not listed); C. albicans CaCi-2 + fluconazole, Alamar Blue growth, 48 h;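 active means growth inhibition above about 58% in most replicates, limit read from the data, passing the limit was not always enough; inconclusive means exactly half the replicates above a set limit; inactive means most replicates below a set limit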;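 further: all wells also contain fluconazole at 8 µg/ml as a sub-toxic cotreatment; 0% = median of DMSO wells and 100% = median of geldanamycin control wells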
HIF act = HIF pathway transcriptional activation | 0.32% of 300,000 active | activation, % at 7.5 µM (by protocol) | AID 1910 | U2OS HRE-luciferase reporter, luminescence; normalized: DMSO 0%, desferrioxamine 100%;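 active means mean activation of at least 10% of the iron chelator positive control signal, with at least half of replicates also reaching 10%; inconclusive means mean and replicate majority disagree about reaching 10%; inactive means mean and most replicates under 10%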
Beta cell apopt = blocks beta cell apoptosis. 0.8% of 300,000 active. AID 435005. INS-1E cytokine-induced death, ATP luminescence, 48 h; percent of positive-control rescue, neutral wells zero. protection from apoptosis, % (no concentration beside the values);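 active means Every replicate reaches about 75%, or at least half do and their mean reaches it too, limit read from the data; inconclusive means At least half of replicates reach the limit but their mean does not; inactive means Under half of replicates reach the limit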;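 further: 0% = cytokine-treated negative control wells and 100% = positive control rescue; higher means more ATP so stronger rescue from cytokine killing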
* = called active by the depositor; ? = inconclusive; · = no result given. The list is not random: actives were taken first. Their share in the collection is about 3.1%.

SMILES	T cruzi repl	PolyA inhibitor	CSC inhib	Calb FLC	HIF act	Beta cell apopt
O=C(Nc1cccc([N+](=O)[O-])c1)N1CCCCCC1	4.2	-10.7	4.7	2.9	0.1	-0.4
O=C(Nc1ccccc1)c1nc[nH]c1C(=O)NCCCCNC(=O)c1[nH]cnc1C(=O)Nc1ccccc1	·	·	17.0	·	·	0.4
CCc1nnc(NC(=O)c2ccc(S(=O)(=O)N(C)Cc3ccccc3)cc2)o1	-5.5	14.1	25.1	0.2	-0.2	6.7
O=C(N/N=C/c1ccc([N+](=O)[O-])o1)c1cc(-c2ccncc2)nc2ccccc12	49.6	3.9	42.5	26.2	2.7	28.7
O=C(CCC1CCCN(C2C3CC4CC(C3)CC2C4)C1)NCc1ccc(F)c(F)c1 (stereo not drawn)	11.8	4.0	19.3	-20.9	-0.2	2.1
COc1ccc(-c2nnc(NC(=O)c3ccc(S(=O)(=O)N4CCCc5ccccc54)cc3)o2)cc1	63.3*	-2.8	·	101.3*	0.8	3.2
Cc1ccc(CS(=O)Cc2ccc(C(=O)N3CCN(c4ccccc4)CC3)o2)cc1 (stereo not drawn)	55.7*	-7.6	-6.2	-2.8	2.0	-4.1
N=c1c2c(-c3ccccc3)c(-c3ccccc3)n(Cc3ccco3)c2ncn1CCO	34.3	-20.4	37.2	4.7	1.3	9.4
O=C1c2ccccc2NC(c2ccc(O)c(O)c2)N1c1ccccc1Cl (stereo not drawn)	-18.8	-3.3	-15.7	8.7	-2.7	-1.4
O=[N+]([O-])c1ccc(/C=N/Nc2nc(N3CCCCC3)nc(N3CCCCC3)n2)cc1	9.1	-9.7	-3.3	-16.0	0.0	3.7
c1cn2c(NC3CCCCC3)c(-c3ccc(SC4CCCCC4)cc3)nc2cn1	48.0	2.6	125.9*	7.8	4.1	0.4
O=C(CSCc1cccc(CSCC(=O)Nc2ccccc2)n1)Nc1ccccc1	2.9	-4.5	-24.3	111.3*	0.1	2.3
CC1=NN(c2cccc(C(=O)O)c2)C(=O)/C1=C\C=C/c1ccccc1	-29.4	-6.2	·	?	0.9	·
NS(=O)(=O)c1ccc(NC(=O)c2ccc(CNS(=O)(=O)c3cc(C(F)(F)F)ccc3Cl)cc2)cc1	-5.3	-4.2	-0.3	-1.8	0.0	-11.3
O=C1c2cccc3cc([N+](=O)[O-])cc(c23)C(=O)N1CCN1CCCC1	56.0*	-2.4	·	?	-1.2	·
C=CCSc1nc(-c2ccccc2)c(C#N)c(=O)[nH]1	1.8	·	1.2	-10.9	0.4	-4.2
O=C(CSc1nc(=O)n2ccccc2n1)N1N=C(c2cccs2)CC1c1ccc(F)cc1 (stereo not drawn)	58.5*	8.0	-2.5	-15.7	-0.2	·
CCc1cccc(C)c1NC(=S)NCc1ccc2[nH]c(C)cc2c1	24.2	6.8	-0.8	-3.3	-0.5	-2.3
Fc1ccc(/C=N/NC(=S)Nc2ccc(Cl)cc2Cl)cc1	13.7	-9.9	27.6	0.2	1.4	2.4
O=C(NC(NC(=S)Nc1ccccc1)C(Cl)(Cl)Cl)c1cccc(Cl)c1 (stereo not drawn)	65.1*	4.0	89.3*	-3.9	-0.2	94.8*
O=C(CN1C(=O)/C(=C/c2ccccc2)SC1=S)NNC(=O)c1ccccc1O	-1.9	1.1	-9.5	84.3*	-0.6	4.9
Cc1ccc(Cl)cc1N1CCN(C(=O)CSc2nnc3n2C(C)(C)Cc2ccccc2-3)CC1	23.7	-6.4	40.7	18.2	-0.4	93.6*
COc1ccccc1NC(=S)N(Cc1cccnc1)Cc1ccccc1Cl	-3.7	9.6	-3.5	-1.5	0.0	0.9
O=C(N/N=C/c1coc2ccccc2c1=O)c1cc(Br)c(O)c(Br)c1	-8.4	15.1	-10.0	9.8	-0.7	-15.0
O=C(CSc1nnc(-c2ccccc2F)o1)N1CCNC1=O	·	·	·	·	·	-2.4
COc1ccc2cc3cc(C(=O)NCCN4CCN(Cc5ccccc5)CC4)oc3nc2c1	63.7*	-0.8	-2.0	12.6	2.0	2.6
CC(C)c1ccc(NC(=O)Cc2cn(C)c3ccccc23)cc1	-12.4	-14.3	0.7	114.1*	0.1	3.8
Cc1ccc(NC(=O)CCn2c(=S)oc3ccccc32)cc1F	1.8	-2.6	-9.1	-1.3	0.2	-6.7
O=C(CN1c2ccccc2Sc2ccccc21)NNC(=O)Nc1ccc(Cl)c(Cl)c1	4.1	-4.6	101.4*	5.7	0.1	·
O=C(Nc1ccccc1)c1nnsc1S(=O)c1ccc(Cl)cc1 (stereo not drawn)	14.6	-44.4	106.2*	42.1	1.9	8.0

Bioassay records: PubChem BioAssay, Broad Institute
